Measured values: publication PMC3387282 (ACS medicinal chemistry letters, 2011)
pIC50, pKi: −log10 of the molar value. “Also recorded” adds a separate entry of the source.

Tests used:
MEF Icmt^−/− cells = assay: MTT cell viability in MEF Icmt-/- cells; format: cell-based; details: for effect on viability in MEF Icmt^−/− cells (in words): MTT; for pIC50: read-out: IC50 MEF Icmt^−/−
Icmt = Icmt (Homo sapiens, UniProt O60725); assay: Icmt vapor diffusion assay; format: biochemical; details: for Icmt inhibition (in words): vapor diffusion assay; for potency relative to 10u: Icmt inhibition
Procedure, shortened: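 Vapor diffusion Icmt methylation assay. Screening at 10 μM inhibitor, with specific activity given as percent of the no-inhibitor AFC control. Test compounds were also run as possible substrates. IC50 was measured in vitro, Ki was calculated from IC50 by the Cheng–Prusoff method, and inhibition mode was set by further biochemical evaluation.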

MEF Icmt^+/+ cells = assay: MTT cell viability in MEF Icmt+/+ cells; format: cell-based
[1] = tested on: GFP-K-Ras localization in Jurkat T cells (E 6.1); assay: GFP-K-Ras membrane localization in Jurkat T cells; format: cell-based; details: 24 h treatment
Procedure, shortened: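 Jurkat T cells (E 6.1) expressing GFP-KRas treated 24 h with vehicle, test compound at several concentrations, or 25 μM simvastatin as reference. Cells laid on poly-L-lysine-coated coverslips (100 μg/mL) and fixed in 3.7% formaldehyde for 10 min. Fluorescence microscopy scored by eye in random fields of 100 cells as normal plasma membrane, partial, or complete mislocalization.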

Chain of Icmt (O60725 whole entry, the tested form may be a part): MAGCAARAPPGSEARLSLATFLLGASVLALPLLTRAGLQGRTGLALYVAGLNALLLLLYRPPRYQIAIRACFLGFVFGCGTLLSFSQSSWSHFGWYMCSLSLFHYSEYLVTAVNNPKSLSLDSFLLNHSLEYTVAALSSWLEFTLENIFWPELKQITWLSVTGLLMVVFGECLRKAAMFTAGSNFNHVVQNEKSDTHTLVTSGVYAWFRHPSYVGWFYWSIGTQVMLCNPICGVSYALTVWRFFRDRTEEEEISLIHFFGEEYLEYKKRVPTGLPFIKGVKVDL

SMILES: COC(=O)CCSC/C=C(\C)CCn1cc(-c2cccc3ccccc23)nn1 [Compound 10g]
- effect on viability in MEF Icmt^−/− cells (in words) (MEF Icmt^−/− cells): did not affect viability
- pIC50 (MEF Icmt^−/− cells): < 4.00

SMILES: COC(=O)CCSC/C=C(\C)CCn1cc(CCc2ccc(-c3ccccc3)cc2)nn1 [Compound 10n]
- pKi (Icmt): 6.40
- mode of Icmt inhibition (Icmt): competitive inhibitor
- ligand efficiency (in words) (Icmt; compared with POP-3MB): significantly improved ligand efficiency
- Icmt inhibition (in words) (Icmt): more potent than the corresponding carboxylate, 11n
- activity in MEF Icmt^+/+ versus Icmt^−/− cells (in words) (MEF Icmt^+/+ cells): selectively cytotoxic
- GFP-K-Ras membrane localization [1]: decrease in normal membrane localization; also recorded: capable of inducing K-Ras mislocalization
- pIC50 (MEF Icmt^−/− cells): < 4.00

SMILES: COC(=O)CCSC/C=C(\C)CCn1cc(CCc2cccc(-c3ccccc3)c2)nn1 [Compound 10o]
- potency relative to 10n (times less potent) (Icmt; ratio of Icmt IC50): ~30
- effect on viability in MEF Icmt^−/− cells (in words) (MEF Icmt^−/− cells): did not affect viability
- pIC50 (MEF Icmt^−/− cells): < 4.00

SMILES: COC(=O)CCSC/C=C(\C)CCn1cc(CCc2ccccc2-c2ccccc2)nn1 [Compound 10p]
- Icmt inhibition (in words) (Icmt): further reduced inhibitory activity

SMILES: COC(=O)CCSC/C=C(\C)CCn1cc(COc2ccc(-c3ccccc3)cc2)nn1 [Compound 10q]
- Icmt inhibition (in words) (Icmt): detrimental to inhibition

SMILES: COC(=O)CCSC/C=C(\C)CCn1cc(CCc2ccc(-c3ccc(F)cc3)cc2)nn1 [Compound 10s]
- potency relative to 10u (Icmt): approximately twice as potent

SMILES: COC(=O)CCSC/C=C(\C)CCn1cc(CCc2ccc(-c3cccc(C#N)c3)cc2)nn1 [Compound 10t]
- potency relative to 10u (Icmt): approximately twice as potent

SMILES: C/C(=C\CSCCC(=O)O)CCn1cc(CCOC2CCCCO2)nn1 (stereo not drawn) [Compound 11m]
- Icmt inhibition (in words) (Icmt): poor Icmt inhibition

SMILES: CC(C)=CCC/C(C)=C/CC/C(C)=C/CSc1ccccc1C(=O)O [FTS, S-farnesylthiosalicylic acid, reference compound]
- activity in MEF Icmt^+/+ versus Icmt^−/− cells (in words) (MEF Icmt^+/+ cells): equivalent activity in both cell lines
